Article PMC5055850 (Bioorganic & medicinal chemistry, 2016)
Where two headings read alike, the source gives them in different places.

Legend:
Type in all cases: cell-based
mouse Fpr1 = target: T1, mouse Fpr1 (Mus musculus, UniProt P33766); assay: Ca2+ flux assay in mFpr1-RBL cells; conditions: for mFpr1-RBL Efficacy: % of the response induced by 5 nM WKYMVm
T1 sequence (P33766 1-364): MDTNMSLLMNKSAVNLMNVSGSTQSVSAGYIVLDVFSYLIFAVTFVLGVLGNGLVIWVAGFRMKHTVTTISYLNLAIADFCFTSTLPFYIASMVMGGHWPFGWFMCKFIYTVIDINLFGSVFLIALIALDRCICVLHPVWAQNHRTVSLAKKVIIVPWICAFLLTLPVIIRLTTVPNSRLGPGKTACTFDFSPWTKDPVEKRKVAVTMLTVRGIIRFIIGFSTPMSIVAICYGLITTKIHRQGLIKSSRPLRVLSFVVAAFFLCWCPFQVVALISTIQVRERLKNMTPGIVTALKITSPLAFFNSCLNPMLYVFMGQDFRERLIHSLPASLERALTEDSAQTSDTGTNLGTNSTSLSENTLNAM
Procedure, shortened: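 RBL-2H3 cells carrying mouse Fpr1 were grown in DMEM with 20% FBS, 10 mM HEPES and G418 (250 µg/ml). Cells were loaded with Fluo-4 AM (1.25 µg/mL final, 30 min, 37 °C, dark) and plated at 2 × 10^5 cells/well. Fluorescence (485/538 nm) was read every 5 s for 240 s at room temperature after compound addition. Maximal rise over baseline normalized to 5 nM WKYMVm. EC50 from 5–6-point nonlinear fits, three experiments.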

mouse Fpr2 = target: T2, mouse Fpr2 (Mus musculus, UniProt O88536); assay: Ca2+ flux assay in mFpr2-RBL cells; conditions: for mFpr2-RBL Efficacy: % of the response induced by 5 nM WKYMVm
T2 sequence (O88536 1-351): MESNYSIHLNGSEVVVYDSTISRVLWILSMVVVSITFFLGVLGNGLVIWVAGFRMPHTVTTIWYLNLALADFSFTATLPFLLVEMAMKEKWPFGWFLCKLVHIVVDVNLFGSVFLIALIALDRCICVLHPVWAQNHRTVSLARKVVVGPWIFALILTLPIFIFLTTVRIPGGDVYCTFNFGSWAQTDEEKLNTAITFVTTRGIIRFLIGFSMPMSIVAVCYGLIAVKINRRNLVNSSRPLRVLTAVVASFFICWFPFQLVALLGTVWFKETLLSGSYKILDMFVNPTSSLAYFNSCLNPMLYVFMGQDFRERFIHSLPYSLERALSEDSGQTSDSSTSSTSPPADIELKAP
Procedure, shortened: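 RBL-2H3 cells stably expressing mouse Fpr2, grown in DMEM with 20% FBS, 10 mM HEPES and G418. Fluo-4 AM loaded (1.25 µg/mL final, 30 min, 37 °C, dark) in HBSS− with HEPES, then resuspended in HBSS with HEPES at 2 × 10^5 cells/well. Fluorescence (485/538 nm) read every 5 s for 240 s at room temperature. Peak rise over baseline was taken and EC50 fitted from 5–6-point curves. Mean of three experiments.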

FPR1 = target: T3, FPR1 (Homo sapiens, UniProt P21462); assay: Ca2+ flux assay in FPR1-HL60 cells; conditions: for Emax: read-out: FPR1-HL60 Efficacy
T3 sequence (P21462 1-350): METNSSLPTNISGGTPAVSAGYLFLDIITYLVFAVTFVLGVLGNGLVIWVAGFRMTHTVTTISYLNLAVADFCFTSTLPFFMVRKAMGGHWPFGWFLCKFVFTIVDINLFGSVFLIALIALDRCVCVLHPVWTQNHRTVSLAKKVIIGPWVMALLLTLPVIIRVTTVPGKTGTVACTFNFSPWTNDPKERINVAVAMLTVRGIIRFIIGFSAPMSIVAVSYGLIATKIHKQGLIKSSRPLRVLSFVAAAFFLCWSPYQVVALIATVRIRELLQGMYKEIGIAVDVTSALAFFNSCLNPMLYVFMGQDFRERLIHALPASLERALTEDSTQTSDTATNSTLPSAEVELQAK
Procedure, shortened: (§1)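 FPR1-, FPR2- or FPR3-transfected HL-60 cells grown in RPMI 1640 with 10% heat-inactivated FCS, 10 mM HEPES and G418 (1 mg/mL). Cells loaded with Fluo-4 AM (1.25 µg/mL final) for 30 min at 37 °C in the dark, then 2 × 10^5 cells/well. Fluorescence (ex 485/em 538 nm) read every 5 s for 240 s at room temperature. Peak rise over baseline normalized to 5 nM fMLF (FPR1) or 5 nM WKYMVm (FPR2, FPR3). EC50 from 5–6-point nonlinear fits, three independent experiments.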

FPR2 = target: T4, FPR2 (Homo sapiens, UniProt P25090); assay: Ca2+ flux assay in FPR2-HL60 cells; conditions: for EC50: HL-60 cells transfected with FPR2; for Emax: read-out: FPR2-HL60 Efficacy
T4 sequence (P25090 1-351): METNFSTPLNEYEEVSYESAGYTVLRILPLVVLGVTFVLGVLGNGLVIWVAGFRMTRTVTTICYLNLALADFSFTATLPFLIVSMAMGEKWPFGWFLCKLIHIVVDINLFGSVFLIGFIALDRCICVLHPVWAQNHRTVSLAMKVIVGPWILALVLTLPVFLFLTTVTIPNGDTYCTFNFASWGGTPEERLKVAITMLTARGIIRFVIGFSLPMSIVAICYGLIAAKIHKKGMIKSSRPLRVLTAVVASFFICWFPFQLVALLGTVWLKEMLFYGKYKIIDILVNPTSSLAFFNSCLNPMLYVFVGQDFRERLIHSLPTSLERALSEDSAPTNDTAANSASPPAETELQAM
Procedure, shortened: as §1

[1] = system: mouse polymorphonuclear neutrophils (mPMN); assay: Ca2+ flux assay in mouse neutrophils; conditions: for mPMN Efficacy: % of the response induced by 5 nM WKYMVm; for EC50: read-out: mPMN EC50
Procedure, shortened: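 Neutrophils taken from BALB/c mouse tibia and femur bone marrow. Isolated on a 45/50/55/62/81% Percoll gradient (1600g, 30 min, 10 °C), then Histopaque 1119 to remove red cells, and kept in HBSS−. Ca2+ fluorescence (485/538 nm) monitored every 5 s for 240 s at room temperature after compound addition. Maximal change over baseline normalized to 5 nM WKYMVm. EC50 from 5–6-point nonlinear regression, three independent experiments.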

[2] = system: human polymorphonuclear neutrophils (hPMN); assay: Ca2+ flux assay in human neutrophils; conditions: for EC50: Homo sapiens, Polymorphonuclear neutrophil, read-out: hPMN EC50
Procedure, shortened: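 Neutrophils from healthy donors' blood, purified by dextran sedimentation, Histopaque 1077 gradient and hypotonic red-cell lysis (>95% pure, >98% viable). Cells in HBSS− with 10 mM HEPES were loaded with Fluo-4 AM (1.25 µg/mL final) for 30 min at 37 °C, then plated at 2 × 10^5 cells/well. Fluorescence (485/538 nm) read every 5 s for 240 s at room temperature. Peak change normalized to 5 nM fMLF. EC50 from 5–6-point nonlinear regression, three experiments.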

human neutrophils = assay: Cell migration; conditions: Neutrophil, 1 h, read-out: EC50 in migration assay
Procedure, shortened: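 Human neutrophils at 2 × 10^6 cells/mL in HBSS with 2% FBS, placed above a 5.0 µm polycarbonate membrane. Lower wells held test compound, DMSO (negative control) or 1 nM fMLF (positive control). Migration ran 60 min at 37 °C, 5% CO2. Migrated cells counted by ATP luminescence against neutrophil standard curves and expressed as % of spontaneous migration. EC50 from 5–6-point nonlinear fits; mean ± SD, three donors.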

FPR3 = target: T5, FPR3 (Homo sapiens, UniProt P25089); assay: Ca2+ flux assay in FPR3-HL60 cells; conditions: for FPR3-HL60 Efficacy: % of the response induced by 5 nM WKYMVm
T5 sequence (P25089 1-353): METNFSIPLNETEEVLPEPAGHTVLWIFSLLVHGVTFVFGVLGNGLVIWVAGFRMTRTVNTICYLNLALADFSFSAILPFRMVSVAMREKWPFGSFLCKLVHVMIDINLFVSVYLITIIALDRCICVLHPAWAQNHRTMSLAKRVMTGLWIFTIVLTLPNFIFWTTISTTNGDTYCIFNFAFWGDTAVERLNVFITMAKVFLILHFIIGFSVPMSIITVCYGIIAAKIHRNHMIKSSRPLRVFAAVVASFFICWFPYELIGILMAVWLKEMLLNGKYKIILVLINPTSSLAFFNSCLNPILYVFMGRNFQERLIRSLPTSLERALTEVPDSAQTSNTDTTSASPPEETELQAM
Procedure, shortened: as §1

[3] = Mus musculus, Polymorphonuclear neutrophil
[4] = % of the response induced by 5 nM fMLF

EC50 (mouse Fpr1) | mFpr1-RBL Efficacy (mouse Fpr1) | EC50 (mouse Fpr2) | mFpr2-RBL Efficacy (mouse Fpr2) | EC50 (FPR1) | Emax (FPR1) | EC50 (FPR2; FPR2-HL60 EC50, Ca2+ flux) | Emax (FPR2) | EC50 [1, 3] | EC50 [2] | EC50 (human neutrophils) | EC50 (FPR3) | FPR3-HL60 Efficacy (FPR3) | Compound | mPMN Efficacy [1] | also measured
6700 ± 2100 nM | 55% | 9400 ± 2700 nM | 65% | 5100 ± 1700 nM | 120% | 5700 ± 2300 nM | 50% | 13500 ± 3700 nM | 9300 ± 2300 nM |  |  |  | Cc1nn(CC(=O)Nc2ccc(Br)cc2)c(=O)c(N)c1C(=O)C=CN(C)C [Compound 24] | 50% | 
18500 ± 4100 nM | 25% | 18300 ± 3800 nM | 35% | 4000 ± 890 nM | 115% | 35 ± 100 nM | 120% | 6000 ± 1900 nM | 300 ± 44 nM | 450 ± 170 nM | 670 ± 220 nM | 110% | COc1ccc(Nc2c(-c3ccn(C)n3)c(C)nn(CC(=O)Nc3ccc(Br)cc3)c2=O)cc1 [Compound 27b, N-(4-Bromophenyl)-2-[5-(4-methoxyphenylamino)-3-methyl-4-(1-methyl-1H-pyrazol-3-yl)-6-oxo-6H-pyridazin-1-yl]acetamide] | 80% | 
 |  |  |  |  | 185% |  | 60% |  | 36 ± 7 nM | 2200 ± 510 nM | 210 ± 44 nM | 150% | COc1cccc(Nc2c(C(C)=O)c(C)nn(CC(=O)Nc3ccc(Br)cc3)c2=O)c1 [Compound 8a, 2-[4-Acetyl-5-(3-methoxyphenylamino)-3-methyl-6-oxopyridazin-1(6H)-yl]-N-(4-bromophenyl)acetamide] |  | 
 |  |  |  | 3600 ± 280 nM | 130% | 590 ± 180 nM | 90% |  | 590 ± 210 nM | 1100 ± 220 nM |  |  | COc1cccc(Nc2c(-c3ccn(C)n3)c(C)nn(CC(=O)Nc3ccc(Br)cc3)c2=O)c1 [Compound 27a, N-(4-Bromophenyl)-2-[5-(3-methoxyphenylamino)-3-methyl-4-(1-methyl-1H-pyrazol-3-yl)-6-oxo-6H-pyridazin-1-yl]acetamide] |  | 
 |  |  |  | 230 ± 70 nM | 120% | 110 ± 14 nM | 105% | 22800 ± 6400 nM | 840 ± 180 nM | 1200 ± 240 nM | 6000 ± 2100 nM | 75% | C=Cc1c(C)nn(CC(=O)Nc2ccc(Br)cc2)c(=O)c1Nc1cccc(OC)c1 [Compound 15, N-(4-Bromophenyl)-2-[5-(3-methoxyphenylamino)-3-methyl-6-oxo-4-vinylpyridazin-1(6H)-yl]acetamide] | 30% | 
 | 50% |  |  |  |  |  |  |  |  |  |  | 75% | 1-[(4-Bromophenylcarbamoyl)-methyl]-5-(3-methoxyphenylamino)-1,6-dihydro-3-methyl-6-oxopyridazine-4-carboxylate [Compound 20] | 100% | EC50 (mouse Fpr1; read-out: mFpr1-RBL EC50, Ca2+ flux, RBL cells transfected with mouse Fpr1): 4700 ± 1300 nM; FPR1-HL60 Efficacy (FPR1; [4]): 130%; EC50 (FPR1; read-out: FPR1-HL60 EC50, Ca2+ flux, HL-60 cells transfected with FPR1): 600 ± 100 nM; FPR2-HL60 Efficacy (FPR2; % of the response induced by 5 nM WKYMVm): 115%; EC50 (FPR2; read-out: FPR2-HL60 EC50, Ca2+ flux): 3100 ± 780 nM; EC50 (FPR3; read-out: FPR3-HL60 EC50, Ca2+ flux, HL-60 cells transfected with FPR3): 17100 ± 4300 nM; EC50 ([1]; Ca2+ flux, mouse bone marrow neutrophils): 1000 ± 340 nM; hPMN Efficacy [2, 4]: 155%
